Measurements: ChEMBL document CHEMBL2021818, “Novel desosamine-modified 14- and 15-membered macrolides without antibacterial activity” (2012)
Values after ≈ are worked out from the molar mass of the structure shown.

What was measured:
Type in all cases: functional
Staphylococcus aureus = assay: Antibacterial activity against Staphylococcus aureus ATCC 13709 after 24 hrs at 37 degC by CLSI protocol based microdilution method; conditions: ATCC 13709, 24 h
Procedure, shortened: (§1)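 Macrolide-susceptible strains, broth microdilution MIC per CLSI. Media: Mueller–Hinton broth (MHB) for S. aureus and M. catarrhalis, MHB plus 5% horse serum for streptococci, Haemophilus test medium for H. influenzae. Compounds dissolved in DMF (5 mg/mL stock) and serially twofold diluted in medium over 64 to 0.125 µg/mL. MIC read after 24 h incubation at 37 °C.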

Streptococcus pneumoniae = assay: Antibacterial activity against Streptococcus pneumoniae ATCC […] after 24 hrs at 37 degC by CLSI protocol based microdilution method; procedure, shortened: as §1
Streptococcus pyogenes = assay: Antibacterial activity against Streptococcus pyogenes ATCC 700294 after 24 hrs at 37 degC by CLSI protocol based microdilution method; conditions: ATCC 700294, 24 h; procedure, shortened: as §1
Moraxella catarrhalis = assay: Antibacterial activity against Moraxella catarrhalis ATCC 23246 after 24 hrs at 37 degC by CLSI protocol based microdilution method; conditions: ATCC 23246, 24 h; procedure, shortened: as §1
Haemophilus influenzae = assay: Antibacterial activity against Haemophilus influenzae ATCC 49247 after 24 hrs at 37 degC by CLSI protocol based microdilution method; conditions: ATCC 49247, 24 h; procedure, shortened: as §1

MIC (Staphylococcus aureus) | MIC (Streptococcus pneumoniae) | MIC (Streptococcus pyogenes) | MIC (Moraxella catarrhalis) | MIC (Haemophilus influenzae) | Structure (SMILES)
> 64 µg/mL | 32 µg/mL (≈ 42.7 µM) | 64 µg/mL (≈ 85.5 µM) | 16 µg/mL (≈ 21.4 µM) | > 64 µg/mL | CC[C@H]1OC(=O)[C@H](C)[C@@H](O[C@H]2C[C@@](C)(OC)[C@@H](O)[C@H](C)O2)[C@H](C)[C@@H](O[C@@H]2O[C@H](C)C[C@H](NC)[C@H]2O)[C@](C)(OC)C[C@@H](C)C(=O)N[C@H](C)[C@@H](O)[C@]1(C)O
4 µg/mL (≈ 5.45 µM) | < 0.25 µg/mL | < 0.25 µg/mL | 2 µg/mL (≈ 2.73 µM) | > 64 µg/mL | CC[C@H]1OC(=O)[C@H](C)[C@@H](O[C@H]2C[C@@](C)(OC)[C@@H](O)[C@H](C)O2)[C@H](C)[C@@H](O[C@@H]2O[C@H](C)C[C@H](NC)[C@H]2O)[C@](C)(OC)C[C@@H](C)C(=O)[C@H](C)[C@@H](O)[C@]1(C)O
16 µg/mL (≈ 21.8 µM) | 2 µg/mL (≈ 2.72 µM) | 2 µg/mL (≈ 2.72 µM) | 2 µg/mL (≈ 2.72 µM) | > 64 µg/mL | CC[C@H]1OC(=O)[C@H](C)[C@@H](O[C@H]2C[C@@](C)(OC)[C@@H](O)[C@H](C)O2)[C@H](C)[C@@H](O[C@@H]2O[C@H](C)C[C@H](NC)[C@H]2O)[C@](C)(O)C[C@@H](C)CN(C)[C@H](C)[C@@H](O)[C@]1(C)O
> 64 µg/mL | > 64 µg/mL | > 64 µg/mL | > 64 µg/mL | > 64 µg/mL | CC[C@H]1OC(=O)[C@H](C)[C@@H](O[C@H]2C[C@@](C)(OC)[C@@H](O)[C@H](C)O2)[C@H](C)[C@@H](O[C@@H]2O[C@H](C)C[C@H](N)[C@H]2O)[C@](C)(OC)C[C@@H](C)C(=O)N[C@H](C)[C@@H](O)[C@]1(C)O
> 64 µg/mL | 2 µg/mL (≈ 2.78 µM) | 2 µg/mL (≈ 2.78 µM) | 16 µg/mL (≈ 22.2 µM) | > 64 µg/mL | CC[C@H]1OC(=O)[C@H](C)[C@@H](O[C@H]2C[C@@](C)(OC)[C@@H](O)[C@H](C)O2)[C@H](C)[C@@H](O[C@@H]2O[C@H](C)C[C@H](N)[C@H]2O)[C@](C)(OC)C[C@@H](C)C(=O)[C@H](C)[C@@H](O)[C@]1(C)O
> 64 µg/mL | 4 µg/mL (≈ 5.55 µM) | 32 µg/mL (≈ 44.4 µM) | 8 µg/mL (≈ 11.1 µM) | 64 µg/mL (≈ 88.8 µM) | CC[C@H]1OC(=O)[C@H](C)[C@@H](O[C@H]2C[C@@](C)(OC)[C@@H](O)[C@H](C)O2)[C@H](C)[C@@H](O[C@@H]2O[C@H](C)C[C@H](N)[C@H]2O)[C@](C)(O)C[C@@H](C)CN(C)[C@H](C)[C@@H](O)[C@]1(C)O
> 64 µg/mL | > 64 µg/mL | > 64 µg/mL | > 64 µg/mL | > 64 µg/mL | CC[C@H]1OC(=O)[C@H](C)[C@@H](O[C@H]2C[C@@](C)(OC)[C@@H](O)[C@H](C)O2)[C@H](C)[C@@H](O[C@@H]2O[C@H](C)C[C@@H]3NC(=O)O[C@@H]23)[C@](C)(OC)C[C@@H](C)C(=O)N[C@H](C)[C@@H](O)[C@]1(C)O
> 64 µg/mL | > 64 µg/mL | > 64 µg/mL | > 64 µg/mL | > 64 µg/mL | CC[C@H]1OC(=O)[C@H](C)[C@@H](O[C@H]2C[C@@](C)(OC)[C@@H](O)[C@H](C)O2)[C@H](C)[C@@H](O[C@@H]2O[C@H](C)C[C@@H]3NC(=O)O[C@@H]23)[C@](C)(OC)C[C@@H](C)C(=O)[C@H](C)[C@@H](O)[C@]1(C)O
> 64 µg/mL | > 64 µg/mL | > 64 µg/mL | > 64 µg/mL | > 64 µg/mL | CC[C@H]1OC(=O)[C@H](C)[C@@H](O[C@H]2C[C@@](C)(OC)[C@@H](O)[C@H](C)O2)[C@H](C)[C@@H](O[C@@H]2O[C@H](C)C[C@@H]3NC(=O)O[C@@H]23)[C@](C)(O)C[C@@H](C)CN(C)[C@H](C)[C@@H](O)[C@]1(C)O
> 64 µg/mL | > 64 µg/mL | > 64 µg/mL | > 64 µg/mL | > 64 µg/mL | CC[C@H]1OC(=O)[C@H](C)[C@@H](O[C@H]2C[C@@](C)(OC)[C@@H](O)[C@H](C)O2)[C@H](C)[C@@H](O[C@@H]2O[C@H](C)C[C@H]3[C@H]2OC(=O)N3C)[C@](C)(OC)C[C@@H](C)C(=O)N[C@H](C)[C@@H](O)[C@]1(C)O
> 64 µg/mL | > 64 µg/mL | > 64 µg/mL | > 64 µg/mL | > 64 µg/mL | CC[C@H]1OC(=O)[C@H](C)[C@@H](O[C@H]2C[C@@](C)(OC)[C@@H](O)[C@H](C)O2)[C@H](C)[C@@H](O[C@@H]2O[C@H](C)C[C@H]3[C@H]2OC(=O)N3C)[C@](C)(OC)C[C@@H](C)C(=O)[C@H](C)[C@@H](O)[C@]1(C)O
> 64 µg/mL | > 64 µg/mL | > 64 µg/mL | > 64 µg/mL | > 64 µg/mL | CC[C@H]1OC(=O)[C@H](C)[C@@H](O[C@H]2C[C@@](C)(OC)[C@@H](O)[C@H](C)O2)[C@H](C)[C@@H](O[C@@H]2O[C@H](C)C[C@H]3[C@H]2OC(=O)N3C)[C@](C)(O)C[C@@H](C)CN(C)[C@H](C)[C@@H](O)[C@]1(C)O
> 64 µg/mL | > 64 µg/mL | > 64 µg/mL | > 64 µg/mL | > 64 µg/mL | CC[C@H]1OC(=O)[C@H](C)[C@@H](O[C@H]2C[C@@](C)(OC)[C@@H](O)[C@H](C)O2)[C@H](C)[C@@H](O[C@@H]2O[C@H](C)C[C@H]3[C@H]2OC(=O)N3CC)[C@](C)(OC)C[C@@H](C)C(=O)N[C@H](C)[C@@H](O)[C@]1(C)O
> 64 µg/mL | > 64 µg/mL | > 64 µg/mL | > 64 µg/mL | > 64 µg/mL | CCCN1C(=O)O[C@H]2[C@H](O[C@@H]3[C@@H](C)[C@H](O[C@H]4C[C@@](C)(OC)[C@@H](O)[C@H](C)O4)[C@@H](C)C(=O)O[C@H](CC)[C@@](C)(O)[C@H](O)[C@@H](C)NC(=O)[C@H](C)C[C@@]3(C)OC)O[C@H](C)C[C@@H]21
> 64 µg/mL | > 64 µg/mL | > 64 µg/mL | > 64 µg/mL | > 64 µg/mL | CC[C@H]1OC(=O)[C@H](C)[C@@H](O[C@H]2C[C@@](C)(OC)[C@@H](O)[C@H](C)O2)[C@H](C)[C@@H](O[C@@H]2O[C@H](C)C[C@H]3[C@H]2OC(=O)N3CC)[C@](C)(OC)C[C@@H](C)C(=O)[C@H](C)[C@@H](O)[C@]1(C)O
> 64 µg/mL | > 64 µg/mL | > 64 µg/mL | > 64 µg/mL | > 64 µg/mL | CCCN1C(=O)O[C@H]2[C@H](O[C@@H]3[C@@H](C)[C@H](O[C@H]4C[C@@](C)(OC)[C@@H](O)[C@H](C)O4)[C@@H](C)C(=O)O[C@H](CC)[C@@](C)(O)[C@H](O)[C@@H](C)C(=O)[C@H](C)C[C@@]3(C)OC)O[C@H](C)C[C@@H]21
> 64 µg/mL | > 64 µg/mL | > 64 µg/mL | > 64 µg/mL | > 64 µg/mL | CC[C@H]1OC(=O)[C@H](C)[C@@H](O[C@H]2C[C@@](C)(OC)[C@@H](O)[C@H](C)O2)[C@H](C)[C@@H](O[C@@H]2O[C@H](C)C[C@H]3[C@H]2OC(=O)N3Cc2ccccc2)[C@](C)(OC)C[C@@H](C)C(=O)[C@H](C)[C@@H](O)[C@]1(C)O
> 64 µg/mL | > 64 µg/mL | > 64 µg/mL | > 64 µg/mL | > 64 µg/mL | CC[C@H]1OC(=O)[C@H](C)[C@@H](O[C@H]2C[C@@](C)(OC)[C@@H](O)[C@H](C)O2)[C@H](C)[C@@H](O[C@@H]2O[C@H](C)C[C@H]3[C@H]2OC(=O)N3CC)[C@](C)(O)C[C@@H](C)CN(C)[C@H](C)[C@@H](O)[C@]1(C)O
> 64 µg/mL | > 64 µg/mL | > 64 µg/mL | > 64 µg/mL | > 64 µg/mL | CCCN1C(=O)O[C@H]2[C@H](O[C@@H]3[C@@H](C)[C@H](O[C@H]4C[C@@](C)(OC)[C@@H](O)[C@H](C)O4)[C@@H](C)C(=O)O[C@H](CC)[C@@](C)(O)[C@H](O)[C@@H](C)N(C)C[C@H](C)C[C@@]3(C)O)O[C@H](C)C[C@@H]21
> 64 µg/mL | > 64 µg/mL | > 64 µg/mL | > 64 µg/mL | > 64 µg/mL | CCCCCCN1C(=O)O[C@H]2[C@H](O[C@@H]3[C@@H](C)[C@H](O[C@H]4C[C@@](C)(OC)[C@@H](O)[C@H](C)O4)[C@@H](C)C(=O)O[C@H](CC)[C@@](C)(O)[C@H](O)[C@@H](C)N(C)C[C@H](C)C[C@@]3(C)O)O[C@H](C)C[C@@H]21
> 64 µg/mL | > 64 µg/mL | > 64 µg/mL | > 64 µg/mL | > 64 µg/mL | C=CCN1C(=O)O[C@H]2[C@H](O[C@@H]3[C@@H](C)[C@H](O[C@H]4C[C@@](C)(OC)[C@@H](O)[C@H](C)O4)[C@@H](C)C(=O)O[C@H](CC)[C@@](C)(O)[C@H](O)[C@@H](C)N(C)C[C@H](C)C[C@@]3(C)O)O[C@H](C)C[C@@H]21
32 µg/mL (≈ 41.9 µM) | 1 µg/mL (≈ 1.31 µM) | 4 µg/mL (≈ 5.24 µM) | 0.5 µg/mL (≈ 0.655 µM) | 16 µg/mL (≈ 21 µM) | CC[C@H]1OC(=O)[C@H](C)[C@@H](O[C@H]2C[C@@](C)(OC)[C@@H](O)[C@H](C)O2)[C@H](C)[C@@H](O[C@@H]2O[C@H](C)C[C@H](N(C)C)[C@H]2O)[C@](C)(OC)C[C@@H](C)C(=O)N[C@H](C)[C@@H](O)[C@]1(C)O

Structure (SMILES) | MIC (Staphylococcus aureus) | MIC (Streptococcus pneumoniae) | MIC (Streptococcus pyogenes) | MIC (Moraxella catarrhalis) | MIC (Haemophilus influenzae)
CC[C@H]1OC(=O)[C@H](C)[C@@H](O[C@H]2C[C@@](C)(OC)[C@@H](O)[C@H](C)O2)[C@H](C)[C@@H](O[C@@H]2O[C@H](C)C[C@H](N(C)C)[C@H]2O)[C@](C)(O)C[C@@H](C)CN(C)[C@H](C)[C@@H](O)[C@]1(C)O [AZITHROMYCIN] | 1 µg/mL (≈ 1.34 µM) | < 0.125 µg/mL | < 0.125 µg/mL | < 0.125 µg/mL | 2 µg/mL (≈ 2.67 µM)
